We go through 15 molecules from ChEMBL document CHEMBL3244397, “New dopaminergic and potential anti-parkinson compounds, N,N-disubstituted beta-(3,4-dihydroxyphenyl)ethylamines” (J Med Chem, 1978).

Series [1] deals with Mus musculus. Nature of the series: Antiparkinsonian activity in caudectomized mouse assessed as duration of curvature at 0.348 umol/g, ip. Format: functional. In a few lines: (§1)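 Hydrochlorides in 0.9% saline (0.4-0.6 mL) were given ip in random groups of six, with 5-6-day intervals between retests. A blinded observer recorded onset and duration of asymmetric posture; mean and SE per six mice.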

Series [2] concerns Mus musculus. Nature of the series: Antiparkinsonian activity in caudectomized mouse assessed as onset of curvature at 0.003 umol/g, ip. It is filed as functional. An outline of the steps: as §1
In series [3] the test system is Rattus norvegicus. Nature of the series: Antiparkinsonian activity in Nigra-lesioned rat assessed as number of turns per 83 mins at 0.003 umol/g, ip. It is filed as functional. In a few lines:
(§2)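 Male Sprague-Dawley rats given 6-hydroxydopamine stereotaxically into the right substantia nigra. Used ≥4 weeks later if they turned away from the lesion after la (1.0 µg/g). The same six rats were dosed ip at 5-day intervals as hydrochloride in 0.9% saline; a saline-injected rat served as control. Turns were counted in automatic rotometers; mean and SE of total turns and duration.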

In series [4] the test system is Mus musculus. Nature of the series: Antiparkinsonian activity in caudectomized mouse assessed as duration of curvature at 0.003 umol/g, ip. Format: functional. An outline of the steps: as §1
Series [5] relates to Rattus norvegicus. Nature of the series: Antiparkinsonian activity in Nigra-lesioned rat assessed as number of turns per 45 mins at 0.087 umol/g, ip. It is filed as functional. An outline of the steps:
as §2

The test system of series [6] is Mus musculus. Nature of the series: Antiparkinsonian activity in caudectomized mouse assessed as duration of curvature at 0.087 umol/g, ip. Format: functional. An outline of the steps:
as §1

In series [7] the test system is Mus musculus. Nature of the series: Antiparkinsonian activity in caudectomized mouse assessed as onset of curvature at 0.087 umol/g, ip. It is filed as functional. In a few lines: as §1
Series [8] has as its system Mus musculus. Nature of the series: Antiparkinsonian activity in caudectomized mouse assessed as onset of curvature at 0.348 umol/g, ip. Format: functional. In a few lines: as §1
The test system of series [9] is Mus musculus. Nature of the series: Antiparkinsonian activity in caudectomized mouse assessed as duration of curvature at 0.174 umol/g, ip. Format: functional. In a few lines:
as §1

Series [10] has as its system Mus musculus. Nature of the series: Antiparkinsonian activity in caudectomized mouse assessed as onset of curvature at 0.174 umol/g, ip. It is filed as functional. In a few lines:
as §1

Series [11] deals with Mus musculus. Nature of the series: Antiparkinsonian activity in caudectomized mouse assessed as duration of curvature at 0.435 umol/g, ip. Format: functional. An outline of the steps:
as §1

Series [12] deals with Rattus norvegicus. Nature of the series: Antiparkinsonian activity in Nigra-lesioned rat assessed as number of turns per 79 mins at 0.087 umol/g, ip. It is filed as functional. In a few lines:
as §2

The test system of series [13] is Mus musculus. Nature of the series: Toxicity in caudectomized mouse assessed as mortality at 0.305 umol/g, ip. Format: organism-based. As to conditions: in vivo. An outline of the steps:
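Caudectomized mice, screened for postural response to la (1.0 µg/g), received hydrochloride ip in 0.9% saline. Deaths during behavioural observation were recorded; in one case eight mice were tested.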

Series [14] concerns Mus musculus. Nature of the series: Antiparkinsonian activity in caudectomized mouse assessed as duration of curvature at 0.305 umol/g, ip. Format: functional. An outline of the steps: as §1
Series [15] deals with Rattus norvegicus. Nature of the series: Antiparkinsonian activity in Nigra-lesioned rat assessed as number of turns per 48 mins at 0.087 umol/g, ip. Format: functional. In a few lines: as §2
For series [16], the system named is Rattus norvegicus. Nature of the series: Antiparkinsonian activity in Nigra-lesioned rat assessed as number of turns per 98 mins at 0.087 umol/g, ip. It is filed as functional. In a few lines: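 Male Sprague-Dawley rats given 6-hydroxydopamine stereotaxically into the right substantia nigra. Used ≥4 weeks post-lesion if they rotated away from the lesion after reference agonist (1.0 µg/g ip). Compounds given ip as hydrochloride salts in 0.9% saline, […], to the same six rats at 5-day intervals. Turns counted in automatic rotometers. Mean ± SE of total turns and duration.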

Series [17] relates to Rattus norvegicus. Nature of the series: Antiparkinsonian activity in Nigra-lesioned rat assessed as number of turns at 0.348 umol/g, ip. It is filed as functional. In a few lines:
as §2

Regarding `CCCCCNCCc1ccc(O)c(O)c1.Cl`, the Time with Mus musculus [1] amounted to 0 min.
In the case of `CN1CCc2cccc3c2[C@H]1Cc1ccc(O)c(O)c1-3` [APOMORPHINE], the Time in the series with Mus musculus [2] is given as 5 min; with Mus musculus [4], 14.2 min. Moreover, the Activity in the series on Rattus norvegicus [3] is listed as 828.
Consider `CC(C)CNCCc1ccc(O)c(O)c1.Cl`, for which the Time in the series on Mus musculus [1] was found to be 0 min.
As to `CCCCN(CCC)CCc1ccc(O)c(O)c1.Cl`, in the series with Rattus norvegicus [5], the Activity came to 552. In addition, the Time was 6.5 min in the series with Mus musculus [6] and 4.6 min in the series with Mus musculus [7].
For `CC(C)CN(C)CCc1ccc(O)c(O)c1.Cl`, the Time in the series with Mus musculus [8] was 3.6 min; in the series on Mus musculus [9], 2.8 min; with Mus musculus [1] it was 31.8 min; in the series with Mus musculus [10], 4 min; in the series on Mus musculus [6], 0 min.
In the case of `CCCCN(CCCC)CCc1ccc(O)c(O)c1.Cl`, the Time in the series with Mus musculus [11] and with Mus musculus [1] was 0 min each time.
As to `CCCCCN(CCC)CCc1ccc(O)c(O)c1.I`, the Activity with Rattus norvegicus [12] was 628. In addition, the Time in the series with Mus musculus [6] is recorded as 14 min; with Mus musculus [7] it was 4.2 min.
Regarding `CCCCCN(C)CCc1ccc(O)c(O)c1.Cl`, the Time in the series on Mus musculus [8] came out at 14.6 min; in the series on Mus musculus [9], 2.5 min; with Mus musculus [1], 20.6 min; in the series with Mus musculus [10], 3.8 min; in the series with Mus musculus [6], 0 min.
On to `CN(CCc1ccccc1)CCc1ccc(O)c(O)c1.Cl`, for which the Time is 6.7 min with Mus musculus [8], 21.2 min in the series with Mus musculus [1] and 0 min in the series with Mus musculus [6].
Take `Cl.Oc1ccc(CCNCCc2ccccc2)cc1O`: the Time with Mus musculus [1] is 0 min.
Take `CCCCCN(CCCCC)CCc1ccc(O)c(O)c1.Cl`: in the series with Mus musculus [13], the Activity entry is recorded as “Toxic”. Moreover, in the series on Mus musculus [14], the Time is 0 min.
With `CCCCN(CCC)CCc1ccc(O)c(O)c1.I`, the Time is 6.7 min in the series on Mus musculus [6] and 3.5 min in the series with Mus musculus [7]. Further, the Activity with Rattus norvegicus [15] is reported as 457.
Take `CCCN(CCc1ccccc1)CCc1ccc(O)c(O)c1.Cl`: the Activity in the series with Rattus norvegicus [16] came out at 1065. In addition, the Time stood at 15.4 min in the series on Mus musculus [6] and 5 min in the series with Mus musculus [7].
Take `CCCCN(CCC)CCc1ccc2c(c1)OCO2.Cl`: in the series with Rattus norvegicus [17], the Activity was 0. Moreover, in the series on Mus musculus [1], the Time came to 0 min.
Take `CCCN(CCc1ccc(O)c(O)c1)CC(C)C.Cl`: the Time was determined as 10 min in the series with Mus musculus [6] and 3.9 min with Mus musculus [7].
